Measured values pooled from the literature.
Lines come from different studies, so protocols differ.
Organism: Mycobacterium tuberculosis
Observed: microbial growth

O=c1nc(N2CCN(CC3CCCCC3)CC2)sc2c([N+](=O)[O-])cc(C(F)(F)F)cc12
MIC (resazurin; H37RV): 0.002 µM

C[C@H]1COC2(CCN(c3nc(=O)c4cc(C(F)(F)F)cc([N+](=O)[O-])c4s3)CC2)O1
MIC (resazurin; H37RV): < 0.39 µM

COC(=O)c1cc(-c2cccc(NC(=O)Nc3cccc(C#N)c3)c2)on1
MIC (ATCC27294 H37RV; 7 days): 16 µg/mL

Cc1ccc(C)n1-c1ccc(-c2nnc(-c3ccc(Br)cc3)[nH]2)cc1
MIC (broth dilution; H37RV; 21 days): 2 µg/mL

C[C@@H](O)[C@H]1C(=O)N2C(C(=O)O)=C(SCCN=CN)C[C@H]12
MIC (resazurin; H37RA; 14 days): 16 µg/mL

COc1nc2ccc(Br)cc2cc1[C@@H](c1ccccc1)[C@@](O)(CCN(C)C)c1cccc2ccccc12
MIC (resazurin; H37RV; 7 days): 0.17 µM

COC(=O)c1cc(-c2cccc(NC(=O)Nc3ccccc3OC)c2)on1
MIC (ATCC27294 H37RV; 7 days): 0.5 µg/mL

CCC1CCC2(CC1)SC(C)C(=O)N2NC(=O)c1[nH]c2ccc(Cl)cc2c1-c1ccccc1 (centres unmarked)
MIC (ATCC27294 H37RV): 1000 µM

O=C1C(=NNc2nc(-c3ccccc3)cs2)C(N=Cc2ccc(Cl)cc2)=NN1c1ccccc1
MIC (resazurin; H37RV; 5 days): 51.5 µM

Cc1c(Cc2ccccc2Cl)c(=O)n2c([nH]c3ccccc32)c1C#N
MIC (broth dilution; H37RV): > 128 µg/mL

COC(=O)c1cc(-c2cccc(NC(=S)Nc3ccc(F)cc3)c2)on1
MIC (ATCC27294 H37RV; 7 days): 4 µg/mL

CNC(=O)c1cc(Oc2ccc(NC(=O)Nc3ccc(Cl)c(C(F)(F)F)c3)cc2)ccn1
MIC (H37RV): 25 µM

O=C(CNS(=O)(=O)c1ccc([N+](=O)[O-])cc1[N+](=O)[O-])N1CCN(C(c2ccc(F)cc2)c2ccc(F)cc2)CC1
MIC (ATCC27294 H37RV): 25 µg/mL

CC1CCC2(CC1)SC(C)C(=O)N2NC(=O)c1[nH]c2ccc(Cl)cc2c1-c1ccccc1 (centres unmarked)
MIC (ATCC27294 H37RV): 1000 µM

CO[C@H]1/C=C/O[C@@]2(C)Oc3c(C)c(O)c4c(O)c(c(/C=N/N5CCN(C)CC5)c(O)c4c3C2=O)NC(=O)/C(C)=C\C=C\[C@H](C)[C@H](O)[C@@H](C)[C@@H](O)[C@@H](C)[C@H](OC(C)=O)[C@@H]1C
MIC (H37RV; 5 days): 0.012 µM

COC(=O)c1cc(-c2cccc(NC(=O)Nc3cccc(C(F)(F)F)c3)c2)on1
MIC (ATCC27294 H37RV; 7 days): 2 µg/mL

CO[C@H]1/C=C/O[C@@]2(C)Oc3c(C)c(O)c4c(O)c(c(/C=N/N5CCN(C)CC5)c(O)c4c3C2=O)NC(=O)/C(C)=C\C=C\[C@H](C)[C@H](O)[C@@H](C)[C@@H](O)[C@@H](C)[C@H](OC(C)=O)[C@@H]1C
MIC: 0.02 µg/mL

O=C1COCCN1c1ccc(CO[C@@H]2COc3nc([N+](=O)[O-])cn3C2)cc1F
MIC (H37RV): 0.4 to 0.8 µg/mL

COC(=O)c1cc(-c2cccc(NC(=O)NCc3ccccc3)c2)on1
MIC (ATCC27294 H37RV; 7 days): 4 µg/mL

CC1=NN(CNc2ccccn2)C(=O)C1=NNn1c(-c2ccccc2)nc2ccccc2c1=O
MIC (resazurin; H37RV): 110 µM
